{"data": "Measured values collected from several papers", "target": "Tyrosine-protein kinase Fgr (FGR, Homo sapiens, UniProt P09769)", "note": "Compare with care: the assays were run in different laboratories."}
{"Compound": "F[C@@H]1CCN(c2nccc(-c3cnn4ncccc34)n2)C1", "test": "binding", "setting": "1 µM", "remaining binding [%]": 81}
{"Compound": "CNCc1ccccc1-c1csc([C@@H](C)Nc2nc(C)nc3cc(OC)c(OC)cc23)c1", "test": "cell-free assay, competition with immobilised ligand", "setting": "1 µM", "remaining binding [%]": 100}
{"Compound": "CN(CCCC(F)(F)F)c1nccc(-c2cnn3ncccc23)n1", "test": "binding", "setting": "1 µM", "remaining binding [%]": 85}
{"Compound": "O=C(Nc1c[nH]nc1C(=O)NC1CCNCC1)c1cc(F)cc(F)c1", "test": "binding, competition with immobilised ligand", "setting": "1 µM", "remaining binding [%]": 100}
{"Compound": "Nc1ncc2c(n1)-c1c([nH]c3ccc(C#CC4CC4)cc13)CCCC2", "test": "binding, competition with immobilised ligand", "setting": "1 µM", "remaining binding [%]": 100}
{"Compound": "CCN1CCN(Cc2ccc(C(=O)Nc3ccc(C)c(Oc4ccc5c(c4)CC(=O)N5)c3)cc2C(F)(F)F)CC1", "test": "binding, competition with immobilised ligand", "setting": "1 µM", "remaining binding [%]": 68}
{"Compound": "CN(C)CC#Cc1ccc(OCCCc2sc(N3CCc4cccc(C(=O)Nc5nc6ccccc6s5)c4C3)nc2C(=O)O)c(F)c1", "test": "cell-free assay, competition with immobilised ligand", "setting": "1 µM", "remaining binding [%]": 100}
{"Compound": "O=C(c1ccc(Nc2ncc(Cl)c(-c3ccc(Cl)s3)n2)cc1)N1CCC(N2CCCC2)CC1", "test": "cell-free assay, competition with immobilised ligand", "setting": "1 µM", "remaining binding [%]": 96}
{"Compound": "CN(C)c1nccc(-c2cnc3ncccn23)n1", "test": "binding", "setting": "1 µM", "remaining binding [%]": 100}
{"Compound": "CCC(=N\\O)/C(C)=C/c1ccc(F)cc1", "test": "cell-free assay, competition with immobilised ligand", "setting": "1 µM", "remaining binding [%]": 67}
{"Compound": "c1cncc(-c2cccc(Nc3nccc(NC4CCCCC4)n3)c2)c1", "test": "binding, competition with immobilised ligand", "setting": "10 µM", "remaining binding [%]": 14}
{"Compound": "C[C@@H]1CCN(c2nccc(-c3cnn4ncccc34)n2)C1", "test": "binding", "setting": "1 µM", "remaining binding [%]": 100}
{"Compound": "COc1cnc(Nc2cccc(S(N)(=O)=O)c2)nc1N1CCN(c2ccccc2)CC1", "test": "binding, competition with immobilised ligand", "setting": "1 µM", "remaining binding [%]": 95}
{"Compound": "Cc1cnc(Nc2ccc(C(=O)N3CCC(N4CCCC4)CC3)cc2)nc1-c1cc2ccccc2s1", "test": "cell-free assay, competition with immobilised ligand", "setting": "1 µM", "remaining binding [%]": 53}
{"Compound": "Cc1nccc(COC(=O)N2C[C@@H]3[C@@H](CNC(=O)c4ccc5[nH]nnc5c4)[C@@H]3C2)n1", "test": "cell-free assay, competition with immobilised ligand", "setting": "1 µM", "remaining binding [%]": 100}
{"Compound": "O=C(NCCCN1CCOCC1)c1ccc(Nc2ncc(Cl)c(-c3ccc(Cl)s3)n2)cc1", "test": "cell-free assay, competition with immobilised ligand", "setting": "1 µM", "remaining binding [%]": 91}
{"Compound": "CN(C)c1ncc(F)c(-c2cnn3ncccc23)n1", "test": "binding", "setting": "1 µM", "remaining binding [%]": 88}
{"Compound": "CCS(=O)(=O)c1cc2cc(C[C@](O)(CC(C)(C)c3ccc(F)cc3C(N)=O)C(F)(F)F)[nH]c2cn1", "test": "cell-free assay, competition with immobilised ligand", "setting": "1 µM", "remaining binding [%]": 100}
{"Compound": "Cc1cnn2ncc(-c3ccnc(N(C)C)n3)c2c1", "test": "binding", "setting": "1 µM", "remaining binding [%]": 100}
{"Compound": "CN([C@@H]1CCc2c(CC(=O)O)c3ccccc3n2C1)S(=O)(=O)c1ccc(F)cc1", "test": "cell-free assay, competition with immobilised ligand", "setting": "1 µM", "remaining binding [%]": 93}
